Experiments:
[1] = test system: SK-BR-3; assay: Cell cycle arrest in human SK-BR-3 cells assessed as accumulation at G2/M phase at 0.50 uM after 18 hrs using propidium iodide staining by FACS analysis; format: functional
Method in brief: (§1)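 SKBR-3 cells in RPMI1640 with 10% heat-inactivated FBS at 37 °C and 5% CO₂ were treated for the stated times. Cells were fixed overnight in 70% EtOH at −20 °C, then stained with propidium iodide buffer (38 mM sodium citrate pH 7.5, 69 µM PI, 120 µg/mL RNase A) for 15 min at room temperature in the dark. Up to 1×10⁴ gated cells were analyzed by flow cytometry, giving percent distribution per phase.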

[2] = test system: SK-BR-3; assay: Cell cycle arrest in human SK-BR-3 cells assessed as accumulation at Sub-G1 phase at 0.25 uM after 18 hrs using propidium iodide staining by FACS analysis; format: functional
[3] = test system: OVCAR-3; assay: Growth inhibition of human OVCAR3 cells after 48 hrs by SRB assay; format: functional
[4] = test system: SK-BR-3; assay: Cell cycle arrest in human SK-BR-3 cells assessed as accumulation at G1 phase at 0.25 uM after 6 hrs using propidium iodide staining by FACS analysis; format: functional; method in brief: as §1
[5] = test system: SK-BR-3; assay: Cell cycle arrest in human SK-BR-3 cells assessed as accumulation at G1 phase at 5 uM after 3 hrs using propidium iodide staining by FACS analysis; format: functional; method in brief: as §1
[6] = test system: EKVX; assay: Growth inhibition of human EKVX cells after 48 hrs by SRB assay; format: functional
[7] = test system: SK-BR-3; assay: Cell cycle arrest in human SK-BR-3 cells assessed as accumulation at Sub-G1 phase at 0.10 uM after 6 hrs using propidium iodide staining by FACS analysis; format: functional
[8] = test system: SK-BR-3; assay: Cell cycle arrest in human SK-BR-3 cells assessed as accumulation at G1 phase at 0.25 uM after 24 hrs using propidium iodide staining by FACS analysis; format: functional; method in brief: as §1
[9] = test system: SK-BR-3; assay: Cell cycle arrest in human SK-BR-3 cells assessed as accumulation at Sub-G1 phase at 0.50 uM after 6 hrs using propidium iodide staining by FACS analysis; format: functional
[10] = test system: NCI/ADR-RES; assay: Growth inhibition of human NCI/ADR-RES cells after 48 hrs by SRB assay; format: functional
[11] = test system: BT-549; assay: Growth inhibition of human BT549 cells after 48 hrs by SRB assay; format: functional
[12] = test system: Mus musculus; assay: Toxicity in BALB/c athymic nu/nu mouse xenografted with human HT-29 cells assessed as effect on body weight at 5 mg/kg/day, ip administered 5 times per week for 3 weeks; format: organism-based; design: route intraperitoneal; conditions: in vivo, 504 h
Method in brief: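 BALB/c nu/nu mice, three per group, each inoculated s.c. with HT29 cells in Matrigel at two sites. Dosing began once tumors reached about 200 mm³: 5 mg/kg/d i.p., five times weekly for three weeks, in sesame oil with 1% DMSO. Controls received vehicle only. Body weight was recorded weekly.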

[13] = test system: SK-BR-3; assay: Cell cycle arrest in human SK-BR-3 cells assessed as accumulation at S phase at 5 uM after 24 hrs using propidium iodide staining by FACS analysis; format: functional
[14] = test system: SK-BR-3; assay: Cell cycle arrest in human SK-BR-3 cells assessed as accumulation at S phase at 0.25 uM after 6 hrs using propidium iodide staining by FACS analysis; format: functional
[15] = test system: SK-BR-3; assay: Cell cycle arrest in human SK-BR-3 cells assessed as accumulation at G1 phase at 0.10 uM after 24 hrs using propidium iodide staining by FACS analysis; format: functional; method in brief: as §1
[16] = test system: SK-BR-3; assay: Cell cycle arrest in human SK-BR-3 cells assessed as accumulation at G1 phase at 5 uM after 6 hrs using propidium iodide staining by FACS analysis; format: functional; method in brief: as §1
[17] = test system: HCT-116; assay: Growth inhibition of human HCT116 cells after 48 hrs by SRB assay; format: functional
[18] = Apparent volume of distribution during terminal phase in Sprague-Dawley rat at 20 mg/kg, ip; format: ADME, organism-based; design: dose 20 mg/kg, route intraperitoneal; conditions: in vivo, read-out: Vz/F
Method in brief: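 Male Sprague–Dawley rats (300–350 g), n=3, fasted overnight with water available, given a single 20 mg/kg i.p. dose in PBS with 0.1% Tween80 and 20% DMSO. Blood drawn into heparinized tubes at 0, 0.25, 0.5, 1, 2, 4, 8 and 24 h. Plasma measured by LC-MS/MS against an internal standard. Parameters from non-compartmental analysis.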

[19] = test system: Malme-3M; assay: Growth inhibition of human MALME-3M cells after 48 hrs by SRB assay; format: functional
[20] = test system: MDA-MB-468; assay: Growth inhibition of human MDA-MB-468 cells after 48 hrs by SRB assay; format: functional
[21] = test system: SK-BR-3; assay: Cell cycle arrest in human SK-BR-3 cells assessed as accumulation at S phase at 0.10 uM after 12 hrs using propidium iodide staining by FACS analysis; format: functional; method in brief: as §1
[22] = test system: HOP-62; assay: Growth inhibition of human HOP62 cells after 48 hrs by SRB assay; format: functional
[23] = test system: NCI-H226; assay: Growth inhibition of human NCI-H226 cells after 48 hrs by SRB assay; format: functional
[24] = read-out: LC50 (the source's name)

Cc1ccc(C)c(COc2cc(NC(=O)c3ccc4c(c3)OCO4)ccc2N(C)S(C)(=O)=O)c1
Activity [1]: 22.27%
Activity [2]: 8.89%
growth inhibition (GI) [3]: Dose-dependent effect
TGI ([3]; OVCAR-3, 48 h): 166 nM
Activity [4]: 72.21%
Activity [5]: 69.09%
GI50 [6]: 598 nM
TGI [6]: > 100000 nM
growth inhibition (GI) [6]: Dose-dependent effect
CC50 [6, 24]: > 100000 nM
Activity [7]: 3.6%
Activity [8]: 41.27%
Activity [9]: 4.03%
GI50 [10]: 56.2 nM
TGI [10]: 407 nM
growth inhibition (GI) [10]: Dose-dependent effect
CC50 [10, 24]: > 100000 nM
growth inhibition (GI) [11]: Dose-dependent effect
GI50 ([11]; BT-549, 48 h): 656 nM
TGI ([11]; BT-549, 48 h): > 100000 nM
CC50 ([11]; BT-549, 48 h, read-out: LC50 (the source's name)): > 100000 nM
Activity [12]: Non-toxic
Activity [13]: 11.53%
Activity [14]: 14.95%
Activity [15]: 67.9%
Activity [16]: 64.76%
growth inhibition (GI) [17]: Dose-dependent effect
TGI ([17]; HCT-116, 48 h): 1020 nM
CC50 ([17]; HCT-116, 48 h, read-out: LC50 (the source's name)): > 100000 nM
Vd/F [18]: 2.16 L/kg
GI50 [19]: 229 nM
TGI [19]: > 100000 nM
growth inhibition (GI) [19]: Dose-dependent effect
CC50 [19, 24]: > 100000 nM
growth inhibition (GI) [20]: Dose-dependent effect
GI50 ([20]; MDA-MB-468, 48 h): 155 nM
TGI ([20]; MDA-MB-468, 48 h): 401 nM
Activity [21]: 8.17%
growth inhibition (GI) [22]: Dose-dependent effect
GI50 ([22]; HOP-62, 48 h): 329 nM
TGI ([22]; HOP-62, 48 h): > 100000 nM
CC50 ([22]; HOP-62, 48 h, read-out: LC50 (the source's name)): > 100000 nM
growth inhibition (GI) [23]: Dose-dependent effect
GI50 ([23]; NCI-H226, 48 h): 686 nM
TGI ([23]; NCI-H226, 48 h): > 100000 nM
CC50 ([23]; NCI-H226, 48 h, read-out: LC50 (the source's name)): > 100000 nM
